Test results taken from ChEMBL document CHEMBL4350966 (J Med Chem, 2019).

Columns and labels:
fMet-Leu-Phe receptor [1] = biological target: T1, fMet-Leu-Phe receptor (Homo sapiens, UniProt P21462); assay: Biased agonist activity at human FPR1 expressed in FlpIn-CHO cells assessed as intracellular calcium mobilization by Fluo-4-AM dye based fluorescence assay; format: functional, cell-based
T1 sequence (P21462 whole entry): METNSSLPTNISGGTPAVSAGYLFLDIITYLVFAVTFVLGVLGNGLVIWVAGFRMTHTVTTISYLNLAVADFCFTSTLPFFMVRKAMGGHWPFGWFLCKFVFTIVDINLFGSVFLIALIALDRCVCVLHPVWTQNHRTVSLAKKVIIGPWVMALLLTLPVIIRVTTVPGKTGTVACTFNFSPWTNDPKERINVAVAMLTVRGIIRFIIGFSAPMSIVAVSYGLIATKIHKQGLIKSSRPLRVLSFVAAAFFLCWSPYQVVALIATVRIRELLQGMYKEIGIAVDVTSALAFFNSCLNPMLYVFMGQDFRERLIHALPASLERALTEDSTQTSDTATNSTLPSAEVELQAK
Summary of the method: (§1)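 Agonist transduction coefficients (Log(τ/KA)) for each signaling output estimated with an extension of the Black-Leff operational model. Values normalized to a reference ligand and to Ca2+ mobilization as reference pathway, giving ΔLog(τ/KA) and Log(bias factors). Data are mean ± SEM of 4 independent experiments, each performed in duplicate.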

fMet-Leu-Phe receptor [2] = biological target: T1, fMet-Leu-Phe receptor; assay: Biased agonist activity at human FPR1 expressed in FlpIn-CHO cells assessed as stimulation of ERK1/2 phosphorylation measured after 7 mins by Alphascreen assay; format: cell-based; summary of the method: as §1
[3] = Intrinsic clearance in mouse liver microsomes assessed per mg protein; format: ADME, Microsome
Summary of the method: (§2)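 Intrinsic clearance measured in vitro in mouse and human liver microsomes; reported as μL/min/mg protein.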

[4] = Kinetic solubility of the compound at pH 2; format: physicochemical; settings: buffer, read-out: Kinetic_solubility
Summary of the method: (§3)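 Kinetic solubility measured by nephelometry at pH 2.0 and pH 6.5; reported in μg/mL.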

[5] = Kinetic solubility of the compound at pH 6.5; format: physicochemical; settings: buffer, read-out: Kinetic_solubility; summary of the method: as §3
[6] = Protein binding in human plasma by chromatographic method; format: ADME, cell-free; settings: read-out: PPB (converted)
Summary of the method: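 Human plasma protein binding estimated by a chromatographic method; reported as percent bound.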

[7] = Lipophilicity, log P of the compound by chromatographic method; format: physicochemical
Summary of the method: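 Lipophilicity ([…]) measured chromatographically.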

[8] = biological target: T2, N-formyl peptide receptor 2 (Homo sapiens, UniProt P25090); assay: Biased agonist activity at human FPR2 expressed in FlpIn-CHO cells assessed as intracellular calcium mobilization by Fluo-4-AM dye based fluorescence assay; format: functional, cell-based; summary of the method: as §1
T2 sequence (P25090 whole entry): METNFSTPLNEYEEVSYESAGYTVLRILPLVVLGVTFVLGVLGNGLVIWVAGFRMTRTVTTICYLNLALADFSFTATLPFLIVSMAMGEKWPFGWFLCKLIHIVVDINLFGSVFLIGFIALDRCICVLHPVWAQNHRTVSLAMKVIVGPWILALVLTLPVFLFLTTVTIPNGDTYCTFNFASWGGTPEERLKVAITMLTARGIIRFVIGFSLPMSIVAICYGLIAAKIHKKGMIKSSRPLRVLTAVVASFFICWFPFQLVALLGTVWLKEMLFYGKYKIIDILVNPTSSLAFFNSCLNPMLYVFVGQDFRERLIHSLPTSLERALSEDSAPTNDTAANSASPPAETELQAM

[9] = biological target: T2, N-formyl peptide receptor 2; assay: Biased agonist activity at human FPR2 expressed in FlpIn-CHO cells assessed as stimulation of ERK1/2 phosphorylation measured after 7 mins by Alphascreen assay; format: cell-based; summary of the method: as §1
[10] = biological target: T3, fMet-Leu-Phe receptor (Homo sapiens) (UniProt P21462); assay: Bias factor, transduction co-efficient for biased agonist activity at human FPR1 expressed in FlpIn-CHO cells assessed as stimulation of ERK1/2 phosphorylation relative to 1-(4-chlorophenyl)-3-(5-isopropyl-1-methyl-3-oxo-2-phenyl-2,3-dihydro-1H-pyrazol-4-yl)urea to transduction co-efficient for …; format: functional, cell-based
T3 sequence (whole entry): T1 sequence (P21462 whole entry)

[11] = Intrinsic clearance in human liver microsomes assessed per mg protein; format: ADME, Microsome; summary of the method: as §2

Row | SMILES | EC50 (fMet-Leu-Phe receptor [1]; read-out: pEC50 (converted)) | EC50 (fMet-Leu-Phe receptor [2]; read-out: pEC50 (converted)) | further results
1 | COc1ccccc1Cc1cc(C)nn(CC(=O)Nc2ccccc2Cl)c1=O | > 100 µM | > 100 µM | 
2 | CCCCC(C(=O)Nc1ccc(Cl)cc1)n1nc(C)cc(Cc2ccccc2OC)c1=O (stereo not drawn) |  |  | microsomal CLint [3]: 233 µL/min/mg; solubility kinetic [4]: < 0.78 µg/mL; solubility kinetic [5]: < 0.78 µg/mL; fraction unbound [6]: 0.016; logP [7]: 5.2; EC50 [8]: 0.0513 µM; EC50 [9]: 0.0708 µM; EC50 (fMet-Leu-Phe receptor [1]): 0.891 µM; EC50 (fMet-Leu-Phe receptor [2]; read-out: EC50): 0.083 µM; fold change (FC) [10]: 20
3 | CCc1ccc(NC(=O)Cn2nc(C)cc(Cc3ccccc3OC)c2=O)cc1 | > 100 µM |  | 
4 | Cc1cc(Cc2ccc(F)cc2)c(=O)n(CC(=O)Nc2ccc(Br)cc2[N+](=O)[O-])n1 | > 100 µM | > 100 µM | 
5 | COc1ccccc1Cc1cc(C(F)(F)F)nn(CC(=O)Nc2ccc(Cl)cc2)c1=O | > 100 µM | > 100 µM | 
6 | COc1ccccc1Cc1cc(C)nn(CC(=O)Nc2ccc(OC(F)(F)F)cc2)c1=O | > 100 µM | > 100 µM | 
7 | COc1ccc(OC)c(Cc2cc(C)nn(CC(=O)Nc3ccc(Cl)cc3)c2=O)c1 | 6.31 µM |  | 
8 | COc1ccc(NC(=O)Cn2nc(C)cc(Cc3ccccc3OC)c2=O)cc1 | > 100 µM |  | 
9 | COc1ccccc1Cc1cc(C)nn(CC(=O)Nc2ccc(C#N)cc2)c1=O | > 100 µM | > 100 µM | 
10 | COc1ccccc1Cc1cc(C)nn(CC(=O)Nc2cccc(C#N)c2)c1=O | > 100 µM | > 100 µM | 
11 | COc1cccc(Cc2cc(C)nn(CC(=O)Nc3ccc(Cl)cc3)c2=O)c1OC | 0.224 µM | 0.17 µM | 
12 | COc1ccccc1Cc1cc(C)nn(CC(=O)Nc2cccc(Cl)c2)c1=O | > 100 µM | > 100 µM | 
13 | Cc1cc(Cc2ccc(F)cc2)c(=O)n(CC(=O)Nc2c(F)cc(F)cc2[N+](=O)[O-])n1 | > 100 µM | > 100 µM | 
14 | COc1cccc(Cc2cc(C)nn(CC(=O)Nc3c(F)cc(Cl)cc3F)c2=O)c1 | > 100 µM | > 100 µM | 
15 | COc1ccccc1Cc1cc(C)nn(CC(=O)Nc2c(F)cc(Cl)cc2F)c1=O | > 100 µM | > 100 µM | 
16 | CCC(C(=O)Nc1ccc(Cl)cc1)n1nc(C)cc(Cc2ccccc2OC)c1=O (stereo not drawn) | > 100 µM | 1.86 µM | 
17 | CCCC(C(=O)Nc1ccc(Cl)cc1)n1nc(C)cc(Cc2ccccc2OC)c1=O (stereo not drawn) | 9.77 µM | 6.31 µM | 
18 | CCCCC(C(=O)Nc1ccc(Cl)cc1)n1nc(C)cc(Cc2cccc(OC)c2OC)c1=O (stereo not drawn) | 0.055 µM | 0.0933 µM | EC50 [8]: 0.0525 µM; EC50 [9]: 0.0617 µM
19 | COc1ccccc1Cc1cc(C)nn(CC(=O)Nc2ccc(Cl)cc2)c1=O | > 100 µM |  | 
20 | COc1ccccc1Cc1cc(C)nn(C(C(=O)Nc2ccc(Cl)cc2)C2CC2)c1=O (stereo not drawn) | > 100 µM | > 100 µM | 
21 | COc1ccccc1Cc1cc(C)nn(CC(=O)Nc2ccccc2C#N)c1=O | > 100 µM | > 100 µM | 
22 | CCCCC(C(=O)Nc1ccc(Br)cc1)n1nc(C)cc(Cc2cccc(OC)c2OC)c1=O (stereo not drawn) | 0.00646 µM | 0.245 µM | 
23 | COc1ccccc1Cc1cc(C)nn(C(C(=O)Nc2ccc(Cl)cc2)C(C)C)c1=O (stereo not drawn) | > 100 µM | 2.82 µM | 
24 | COc1ccccc1Cc1cc(C)nn(CC(=O)Nc2ccc(Cl)cc2Cl)c1=O | > 100 µM | > 100 µM | 
25 | CCCCC(C(=O)Nc1ccc(Cl)cc1)n1nc(C(F)(F)F)cc(Cc2ccccc2OC)c1=O (stereo not drawn) | > 100 µM | > 100 µM | 
26 | COc1cccc(OC)c1Cc1cc(C)nn(CC(=O)Nc2ccc(Cl)cc2)c1=O | 2.82 µM | 2.63 µM | 
27 | COc1cccc(Cc2cc(C)nn(CC(=O)Nc3ccc(Cl)cc3F)c2=O)c1 | > 100 µM | 5.62 µM | 
28 | COc1ccccc1Cc1cc(C)nn(CC(=O)Nc2ccc(Cl)cc2F)c1=O | > 100 µM | > 100 µM | 

Now from value to molecule, other results behind:

Row | EC50 (fMet-Leu-Phe receptor [1]; read-out: pEC50 (converted)) | EC50 (fMet-Leu-Phe receptor [2]; read-out: pEC50 (converted)) | SMILES | further results
29 | 0.155 µM | 0.145 µM | COc1cccc(Cc2cc(C)nn(C(C)C(=O)Nc3ccc(Cl)cc3)c2=O)c1OC (stereo not drawn) | 
30 | 6.17 to 25.1 µM |  | COc1cccc(Cc2cc(C)nn(C(C)C(=O)Nc3ccc(Cl)cc3)c2=O)c1 (stereo not drawn) | microsomal CLint [11]: 273 µL/min/mg; solubility kinetic [4]: < 1.6 µg/mL; solubility kinetic [5]: < 1.6 µg/mL; fraction unbound [6]: 0.026; logP [7]: 4; EC50 [8]: > 100 µM; EC50 [9]: 9.55 µM
31 | > 100 µM | > 100 µM | COc1cccc(Cc2cc(C)nn(C(C)C(=O)Nc3ccccc3Cl)c2=O)c1 (stereo not drawn) | 
32 | 17.4 µM | 1.38 µM | COc1ccccc1Cc1cc(C)nn(C(C)C(=O)Nc2ccc(Cl)cc2)c1=O (stereo not drawn) | 
33 | > 100 µM |  | COc1ccccc1Cc1cc(C)nn(C(C)C(=O)Nc2ccc(Br)cc2)c1=O (stereo not drawn) | 
34 | > 100 µM |  | COc1cccc(Cc2cc(C)nn(C(C)C(=O)Nc3cccc(F)c3)c2=O)c1 (stereo not drawn) | 
35 | > 100 µM |  | COc1ccc(Cc2cc(C)nn(C(C)C(=O)Nc3ccc(Br)cc3)c2=O)cc1 (stereo not drawn) | 
36 | > 100 µM |  | Cc1cc(Cc2ccc(F)cc2)c(=O)n(C(C)C(=O)Nc2ccc(Br)cc2)n1 (stereo not drawn) | 
37 | 11.5 µM | 0.148 µM | CCCCC(C(=O)Nc1ccc(Br)cc1)n1nc(C)cc(Cc2cccc(OC)c2)c1=O (stereo not drawn) | 
38 | > 100 µM |  | Cc1cc(Cc2cccc(F)c2)c(=O)n(C(C)C(=O)Nc2ccc(Br)cc2)n1 (stereo not drawn) | 
39 | > 100 µM |  | COc1cccc(Cc2cc(C)nn(C(C)C(=O)Nc3ccc(F)cc3)c2=O)c1 (stereo not drawn) | 
40 | > 100 µM |  | Cc1cc(Cc2ccccc2F)c(=O)n(C(C)C(=O)Nc2ccc(Br)cc2)n1 (stereo not drawn) | 
41 | > 100 µM | > 100 µM | COc1cccc(Cc2cc(C)nn(C(C)C(=O)Nc3cccc(Cl)c3)c2=O)c1 (stereo not drawn) | 
42 | 5.25 µM | 0.126 µM | CCCCC(C(=O)Nc1ccc(Cl)cc1)n1nc(C)cc(Cc2cccc(OC)c2)c1=O (stereo not drawn) | 
43 | > 100 µM | > 100 µM | COc1cccc(Cc2cc(C)nn(C(C)C(=O)Nc3ccccc3F)c2=O)c1 (stereo not drawn) | 
44 | > 100 µM | 0.331 µM | CCCCC(C(=O)Nc1ccc(Br)cc1)n1nc(C)cc(Cc2ccccc2OC)c1=O (stereo not drawn) | 
